{"source": "paper PMC10785272", "about": "(ACS Omega, 2023)", "key": {"HeLa cells": {"system": "HeLa cells", "test": "In vitro cytotoxicity MTS assay with HeLa cells", "format": "cell-based, human", "settings": "HeLa cell line, 48 h incubation, mean ± SD (n = 3)", "procedure,_shortened": "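HeLa cells were grown in EMEM with 10% FBS, nonessential amino acids and sodium pyruvate at 37 °C in 5% CO2. They were seeded at 40000 cells/well and left 24 h, then exposed 48 h to freshly prepared medium holding test compound over 0–100 or 0–1000 µM. MTS was added for 3 h and absorbance read at 490 nm. IC50 was obtained by curve fitting; runs were in triplicate.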"}, "A549 cell-bearing mice [1]": {"system": "A549 cell-bearing mice", "test": "In vivo assessment of antitumor effect and toxicity in A549 cell-bearing mice", "design": "species or system mouse", "settings": "2.7 mg of Pt/kg i.v. on days 1, 8, 15, 22; n = 6"}, "A549 cell-bearing mice [2]": {"system": "A549 cell-bearing mice", "test": "In vivo biodistribution", "design": "species or system mouse", "settings": "4 mg of Pt/kg tail vein; for ratio of platinum concentration tumor/blood / ratio of platinum concentration tumor/bone / ratio of platinum concentration tumor/kidney / ratio of platinum concentration tumor/liver / ratio of platinum concentration tumor/muscle: A549 cell-bearing mice; for platinum accumulation in tumors: ICP-MS, mean ± SD (n = 4)", "procedure,_shortened": "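Male BALB/c nu/nu mice (5 weeks old, quarantined 1 week) received 1 × 10^7 A549 cells s.c. into the right shoulder. At 50 mm3 tumour volume, mice got 4 mg Pt/kg by tail vein in freshly prepared saline (n = 4/group). At 24 and 48 h, Pt in tumour, muscle, bone, blood, liver and kidney was measured by ICP-MS after acid digestion. Values are ng Pt/g tissue and tumour/organ concentration ratios.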"}, "[3]": {"test": "In vitro stability of FGC-Pt in mouse plasma", "format": "in vitro ADME", "settings": "37 °C", "procedure,_shortened": "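Test compound (2.4 mg) was mixed with purchased mouse plasma (160 µL) and held at 37 °C for 0, 2, 4 and 6 h. Each mixture was diluted with saline, filtered and analysed by HPLC on a Sugar-D column with a water/methanol linear gradient at 0.5 mL/min, with UV detection at 220 nm. Results are mean ± SD, n = 3.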"}}, "data": [{"substance": "cis-Dichloro [(2-Fluoro-α-D-glucopylanosidyl)propane-1,3-diamine] Platinum [FGC-Pt]", "values": [{"measurement": "IC50", "setting": "HeLa cells", "value": "447 ± 99", "unit": "µM"}, {"measurement": "toxic side effects (body weight, loss of appetite, injection site)", "setting": "A549 cell-bearing mice [1]", "value": "reduces toxicity compared to that of cisplatin"}, {"measurement": "ratio of platinum concentration tumor/blood", "setting": "A549 cell-bearing mice [2]; 24 h post-injection", "value": 11.07}, {"measurement": "ratio of platinum concentration tumor/bone", "setting": "A549 cell-bearing mice [2]; 24 h post-injection", "value": 2.93}, {"measurement": "ratio of platinum concentration tumor/kidney", "setting": "A549 cell-bearing mice [2]; 24 h post-injection", "value": 0.29}, {"measurement": "ratio of platinum concentration tumor/liver", "setting": "A549 cell-bearing mice [2]; 24 h post-injection", "value": 0.50}, {"measurement": "ratio of platinum concentration tumor/muscle", "setting": "A549 cell-bearing mice [2]; 24 h post-injection", "value": 3.64}, {"measurement": "platinum accumulation in tumors", "setting": "A549 cell-bearing mice [2]; 24 h post-injection", "value": "1058 ± 220", "unit": "Pt ng/g tissue"}, {"measurement": "ratio of platinum concentration tumor/blood", "setting": "A549 cell-bearing mice [2]; 48 h post-injection", "value": 14.37}, {"measurement": "ratio of platinum concentration tumor/bone", "setting": "A549 cell-bearing mice [2]; 48 h post-injection", "value": 3.03}, {"measurement": "ratio of platinum concentration tumor/kidney", "setting": "A549 cell-bearing mice [2]; 48 h post-injection", "value": 0.42}, {"measurement": "ratio of platinum concentration tumor/liver", "setting": "A549 cell-bearing mice [2]; 48 h post-injection", "value": 0.59}, {"measurement": "ratio of platinum concentration tumor/muscle", "setting": "A549 cell-bearing mice [2]; 48 h post-injection", "value": 4.09}, {"measurement": "platinum accumulation in tumors", "setting": "A549 cell-bearing mice [2]; 48 h post-injection", "value": "1055 ± 278", "unit": "Pt ng/g tissue"}, {"measurement": "half-life in mouse plasma", "setting": "[3]", "value": "approximately 2 h"}]}]}
